Screening data: PubChem, The Scripps Research Institute Molecular Screening Center
This is a sample that favours compounds with a hit; in the whole collection about 0.58% have one here.
V1aR counter: activates human V1a receptor in oxytocin agonist counter-screen; activation, % at 3 µM; 320,000 compounds, 0.25% hits; CHO-V1R cells, Fluo-8 calcium fluorescence, agonist mode; 0% DMSO, 100% 3 nM vasopressin; AID 2797;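 active = activation above the mean activation of all tested compounds plus 3 SD, per screening run, cut at about 20% in these data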;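 note: signal is peak over basal fluorescence ratio across a 100 second FLIPR read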
Target sequence (P37288 whole entry, looked up): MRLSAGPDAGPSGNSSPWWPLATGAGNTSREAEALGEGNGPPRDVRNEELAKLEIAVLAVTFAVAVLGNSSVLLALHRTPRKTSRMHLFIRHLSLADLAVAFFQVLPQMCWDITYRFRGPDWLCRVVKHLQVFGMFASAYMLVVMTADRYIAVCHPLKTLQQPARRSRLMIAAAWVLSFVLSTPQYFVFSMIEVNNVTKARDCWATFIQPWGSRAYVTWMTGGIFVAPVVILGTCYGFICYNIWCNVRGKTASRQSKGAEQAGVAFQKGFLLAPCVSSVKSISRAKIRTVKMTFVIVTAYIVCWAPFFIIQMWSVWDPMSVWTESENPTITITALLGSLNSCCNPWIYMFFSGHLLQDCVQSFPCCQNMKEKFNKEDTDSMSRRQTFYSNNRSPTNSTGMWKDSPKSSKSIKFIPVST
TRPN1 ag: zebrafish TRPN1 (NompC) channel agonism; HEK293 zebrafish TRPN1-YFP, Fluo-8 calcium fluorescence; 100% = response to 87 µM carbachol; activation, % at 3 µM; 220,000 compounds, 0.18% hits; AID 1424;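 active = activation above its plate's cutoff, the mean activation of test wells on that plate plus 3 SD, cut at about 19% in these data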
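Assay system: Zebrafish TRPN1-YFP in HEK293 cells | Incubation: Dye loading 1 h at 37 °C, then 30 min room temperature | Measured by: Kinetic Fluo-8 fluorescence, ex 470-495, em 515-575 nm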
TRPML3 ag: activates the human TRPML3 channel | Q8TDD5 | HEK293 TRPML3-YFP, Fluo-8 calcium fluorescence; 100% = the carbachol control signal | activation, % at 3 µM | 220,000 compounds, 0.29% hits;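 active = activation above its plate's cutoff, the mean activation of the plate's test wells plus 3 SD, cut at about 12% in these data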
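Material: HEK293 cells stably carrying human TRPML3-YFP; compound dosing: single dose, 3 µM final nominal compound, 0.3% DMSO final; incubation: 1-h 37 °C dye load, 5-s basal, 120-s post-compound reads; technique: Fluo-8 intracellular calcium fluorescence, excitation 470-495 nm, emission 515-575 nm; read-out basis: percent activation from peak-to-basal fluorescence ratio, scaled between DMSO and carbachol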
OXTR ag: agonists of human oxytocin receptor | P30559 | CHO-OTR cells, Fluo-8 calcium fluorescence; normalized: DMSO 0%, oxytocin 100% | activation, % at 3 µM | 320,000 compounds, 0.32% hits;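 active = activation above the mean of all tested compounds plus 3 SD, cutoff set per screening run, cut at about 20% in these data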;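 note: peak over basal fluorescence ratio from a 100 s FLIPR kinetic read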
Target sequence (P30559 whole entry, looked up): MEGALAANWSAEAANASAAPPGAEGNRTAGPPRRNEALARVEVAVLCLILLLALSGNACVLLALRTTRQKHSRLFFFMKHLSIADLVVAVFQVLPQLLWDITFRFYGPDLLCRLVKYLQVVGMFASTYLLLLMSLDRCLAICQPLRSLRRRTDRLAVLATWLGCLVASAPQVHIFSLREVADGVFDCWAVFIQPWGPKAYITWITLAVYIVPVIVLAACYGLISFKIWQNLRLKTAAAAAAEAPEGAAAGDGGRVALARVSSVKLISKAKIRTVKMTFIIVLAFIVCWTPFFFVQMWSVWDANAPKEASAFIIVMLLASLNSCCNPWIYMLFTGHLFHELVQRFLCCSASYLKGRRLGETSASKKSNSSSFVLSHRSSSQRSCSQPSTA
OXTR potentiate: potentiators of human oxytocin receptor. CHO-OTR cells, Fluo-8 calcium fluorescence, potentiator mode; 0% = oxytocin EC15, 100% = EC100. activation, % at 3 µM. AID 2445. 320,000 compounds, 0.061% hits. P30559;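 active = activation above that plate's cutoff, the mean activation of tested compounds plus 3 SD, cut at about 6.6% in these data, passing the limit was not always enough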
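test system = CHO-OTR cells, human receptor | compound = single-point 3.0 µM | schedule = 6 min compound pre-incubation at room temperature, 100 s kinetic read | signal = Fluo-8 no-wash calcium dye fluorescence, excitation 470-495 nm, emission 515-575 nm | repeats = single well per compound, singlicate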
OXTR ag confirm: human OXTR agonism, confirmation | shares compounds with OXTR ag | activation, % at 3 µM | AID 434963 | CHO-OTR cells, Fluo-8 calcium fluorescence, agonist | 390 compounds, 20% hits;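 active = mean activation above about 20% derived from the earlier single-dose screen, limit read from the data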;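 note: peak over minimum fluorescence ratio per well during a 100 second FLIPR read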
V1aR counter 3x: activates V1a receptor in oxytocin agonist counter-screen. AID 434991. shares compounds with OXTR ag. 390 compounds, 10% hits. CHO-V1R cells, Fluo-8 calcium fluorescence. activation, % at 3 µM;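 active = mean activation over triplicate exceeds the hit threshold set in the earlier primary screen, cut at about 20% in these data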;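 note: peak over basal fluorescence ratio within a 100 second read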
Large screens that a line does not name were inactive (follow-up assays come after a bar, where shown); ! = not active in a repeat.

COc1ccc(/C=C(/NC(=O)c2ccccc2)C(=O)N2CCCC2)cc1OC	OXTR ag 28.1 (no result: TRPN1 ag, TRPML3 ag) | OXTR ag confirm inactive | V1aR counter 3x inactive
CC(C)Cn1c(N)c(C(=O)COC(=O)c2ccc3c(c2)OCCO3)c(=O)n(C)c1=O	OXTR ag 19.8 | OXTR ag confirm inactive | V1aR counter 3x inactive
Cn1ccnc1CN1CCCCC1C(=O)Nc1ccc(Oc2cccnc2)cc1 (stereo unspecified)	none (no result: TRPN1 ag, TRPML3 ag)
CCCCN1C(=O)/C(=C/C=C2\Oc3ccccc3N2CC)SC1=S	none (no result: V1aR counter, OXTR ag, OXTR potentiate)
N#CCCn1nc(-c2ccc(Cl)cc2)cc1Nc1ccccc1NC(=O)C(F)(F)F	OXTR ag 24 | OXTR ag confirm inactive | V1aR counter 3x inactive
COc1cccc(NS(=O)(=O)c2ccc3c(c2)CCN3C(C)=O)c1	OXTR ag 19.9 (no result: TRPN1 ag, TRPML3 ag) | OXTR ag confirm inactive | V1aR counter 3x inactive
CC(=O)c1sc2nc(-c3cccs3)cc(C(F)(F)F)c2c1N	OXTR ag 27.4 | OXTR ag confirm 40.0 | V1aR counter 3x 52.1
CC1CC(C)CN(C(=O)c2ccc3c(c2)OCCO3)C1 (stereo unspecified)	none (no result: TRPN1 ag, TRPML3 ag)
COCCNC(=O)/C(C#N)=C/c1ccc(N2CCOCC2)o1	none
COc1ccc(C(=O)CSc2nnc(CNc3ccc(C)cc3C)o2)cc1	OXTR ag 24.7 | OXTR ag confirm inactive | V1aR counter 3x inactive
COc1ccc(CCn2c(C(C)C)nc3c(c(=O)c4ccccc4n3C)c2=O)cc1	OXTR ag 30.2 | OXTR ag confirm inactive | V1aR counter 3x inactive
COC(=O)c1sc(NC(=O)c2cc(-c3ccccc3)nc3ccccc23)c(C#N)c1C	OXTR ag 20 | OXTR ag confirm inactive | V1aR counter 3x inactive
OC(CNCC1CCCO1)Cn1c2ccc(Cl)cc2c2cc(Cl)ccc21 (stereo unspecified)	OXTR ag 32.8 | OXTR ag confirm inactive | V1aR counter 3x inactive
Cc1ccccc1-c1cc(C(=O)Nc2sc(C(=O)OC(C)C)c(C)c2C#N)c2ccccc2n1	OXTR ag 21 | OXTR ag confirm inactive | V1aR counter 3x inactive
COc1cccc(CNCCc2c[nH]c3ccccc23)c1OCc1ccccc1	OXTR ag 29 | OXTR ag confirm inactive | V1aR counter 3x inactive
Nc1cc(=O)[nH]c(SCc2ccc(Cl)cc2Cl)n1	OXTR ag 21.6 (no result: TRPN1 ag, TRPML3 ag) | OXTR ag confirm inactive | V1aR counter 3x inactive
C=CCc1ccc(OCC(O)CN2CCc3ccccc3C2)c(OC)c1 (stereo unspecified)	none (no result: TRPN1 ag, TRPML3 ag)
COC(=O)c1sc(NC(=S)NC(=O)c2ccccc2C)nc1C	OXTR ag 28.2 | OXTR ag confirm 32.6 | V1aR counter 3x 39.0
O=C(N1CCCCC1)N1CCN(S(=O)(=O)c2ccc(Cl)cc2)CC1	OXTR ag 27.4 | OXTR ag confirm inactive | V1aR counter 3x inactive
Cc1cc(=O)[nH]c(SCC(=O)Nc2c(C)n(C)n(-c3ccccc3)c2=O)c1C#N	none (no result: TRPN1 ag, TRPML3 ag)
Cc1ccccc1-n1sc2cc(F)ccc2c1=O	OXTR ag 23 | OXTR ag confirm inactive | V1aR counter 3x inactive
CC1C/C(=C/c2ccncc2)C(=O)/C(=C/c2ccncc2)C1 (stereo unspecified)	none
CCc1cccc(NC(=O)C2CC2c2ccccc2)c1 (stereo unspecified)	none (no result: TRPN1 ag, TRPML3 ag)
Cc1nc2c(c(=O)c3ccccc3n2C)c(=O)n1C1CCCCCC1	OXTR ag 20 | OXTR ag confirm inactive | V1aR counter 3x inactive
NS(=O)(=O)c1cc(C(=O)N2CCNC(=O)C2)ccc1Cl	none (no result: TRPN1 ag, TRPML3 ag)
CCc1ccc(C(=O)C(C)OC(=O)c2cccc(S(=O)(=O)N3CCOCC3)c2)cc1 (stereo unspecified)	none (no result: TRPN1 ag, TRPML3 ag)
O=C(NNC(=O)C1CCCN(S(=O)(=O)c2ccc3ccccc3c2)C1)C1CC1 (stereo unspecified)	none (no result: V1aR counter, OXTR ag, OXTR potentiate)
C[C@H]1CC[C@H]2C(=O)N[C@H](Cc3ccccc3)C(=O)N2[C@@H]1c1ccccc1	OXTR ag 30.1 | OXTR ag confirm inactive | V1aR counter 3x inactive
Cc1ccc(-n2ncc3c2CCCC3NC(=O)CCCN2CCCCC2=O)cc1C (stereo unspecified)	none (no result: TRPN1 ag, TRPML3 ag)
CCOC(=O)c1c(CSc2ccc(CC)cc2)oc2ccc(O)c(CN(C)C)c12	OXTR ag 25 (no result: TRPN1 ag, TRPML3 ag) | OXTR ag confirm inactive | V1aR counter 3x inactive
COc1ccccc1CCNCc1ccc(OC)c(OCc2ccccc2)c1	OXTR ag 22 | OXTR ag confirm inactive | V1aR counter 3x inactive
Cc1cc(C(c2ccc(O)cc2)c2cc(C)c(O)cc2C)c(C)cc1O	OXTR ag 41 (no result: TRPN1 ag, TRPML3 ag) | OXTR ag confirm 40 | V1aR counter 3x 26
Cc1cc(=O)c2cccc(Br)c2[nH]1	none
COC(=O)c1cccc(NC(=S)NCc2ccc(Cl)cc2)c1	OXTR ag 21 | OXTR ag confirm inactive | V1aR counter 3x inactive
Cc1c(C(=O)O)sc2nc(-c3cccs3)cc(C(F)(F)F)c12	none (no result: TRPN1 ag, TRPML3 ag)
CN[C@H]1CC[C@@H](c2ccc(Cl)c(Cl)c2)c2ccccc21	OXTR ag 21! | OXTR ag confirm inactive | V1aR counter 3x inactive
COc1ccc(OC)c2sc(N(CCCN(C)C)C(=O)CCS(=O)(=O)c3ccccc3)nc12	none (no result: TRPN1 ag, TRPML3 ag)
CCOC(=O)c1ccc2c(c1)N(C)C(=O)c1ccccc1S2	none (no result: TRPN1 ag, TRPML3 ag)
Cc1c(Cl)cccc1NC(=S)NNc1ncc(C(F)(F)F)cc1Cl	OXTR ag 29.1 | OXTR ag confirm inactive | V1aR counter 3x inactive
CC(=O)Nc1ccc(S(=O)(=O)N(C)CC(=O)OCC(=O)N2CC(C)OC(C)C2)cc1 (stereo unspecified)	none (no result: TRPN1 ag, TRPML3 ag)
CC(=O)c1cccc(NC(=O)CSc2n[nH]c(=O)n2C2CC2)c1	none (no result: TRPN1 ag, TRPML3 ag)
CCOC(=O)C(NC(=O)c1ccccc1)=C(C)C	none
Cn1c(SCC(=O)c2ccccc2)nnc1-c1cccs1	none
N#C/C(=C\c1ccc(N2CCOCC2)o1)C(=O)NCCc1ccccc1	TRPN1 ag 25.5, TRPML3 ag 13.6, OXTR ag 21.2 | OXTR ag confirm 23.5 | V1aR counter 3x 45.8
COc1ccc(OCC(O)CNCCOc2ccccc2OC)c(C(C)(C)C)c1 (stereo unspecified)	OXTR ag 22 (no result: TRPN1 ag, TRPML3 ag) | OXTR ag confirm inactive | V1aR counter 3x inactive
O=C(CN1C(=O)c2ccccc2C1=O)N1CCN(C2c3ccccc3-c3ccccc32)CC1	none
N=c1n(CC(=O)c2ccc(Br)s2)c2ccccc2n1Cc1ccccc1	OXTR ag 23.1 | OXTR ag confirm 21.9 | V1aR counter 3x inactive
COc1ccc(/C=C/C(=O)NC(=S)NNC(=O)c2cccs2)cc1	OXTR ag 26.4 | OXTR ag confirm inactive | V1aR counter 3x inactive
